Counter-ions that a name gives are not always drawn.
Assays:
SD rats = assay: Acute toxicological study; type: in vivo, rat
ZDF rats = assay: Antidiabetic study, HbA1c in ZDF rats; type: in vivo, rat; conditions: for HbA1c-lowering / antidiabetic effect (in words): repeated oral dosing BID, ZDF rats aged 11 to 13 weeks
Summary of the method: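 Male ZDF rats, 11 weeks old, allocated by HbA1c, fasting blood glucose and body weight. Test compound or metformin suspended in 5% gum Arabic, given orally twice daily and dosed on the latest body weight for 6 weeks. Body weight and food intake monitored. HbA1c measured by analyser, expressed as change from baseline; mean ± SE, n = 16 or 8; compared with vehicle group.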

[1] = Plasma pharmacokinetic study in SD rats; conditions: rat, in vivo
Summary of the method: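 Male SD rats, 6–7 weeks old; test compound given as oral suspension by body weight, two animals per compound. Tail-vein blood was collected. Plasma was mixed with 10-fold acetonitrile–methanol (1:1), centrifuged, and the supernatant analysed by LC-ESI-MS/MS (C18 column, ammonium acetate/acetonitrile gradient, negative-ion selected reaction monitoring). Plasma detection limit 0.01 μg/mL.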

[2] = test system: NaCT-expressing CHO cells; assay: TCA cycle activation assay; type: cell-based
Summary of the method: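 Stably transfected CHO-K1 cells express NaCT (pME18S, then pcDNA3.1(+) vectors); control CHO cells carry vector without the NaCT gene. Cells take up [1,5-14C]citric acid. TCA cycle activation is read as the reduction in residual intracellular radioactivity as the citrate is metabolised. Run with and without antimycin A (complex III inhibitor).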

Tissue distribution = type: in vivo, rat; conditions: 2 h after 10 mg/kg p.o., SD rats, mean of 2 animals; detection limit 0.04 μg/g
Summary of the method: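 Male SD rats, 6–7 weeks old, given test compound as oral suspension, two animals per compound; values are means of 2. Liver and brain homogenates and plasma were mixed with 10-fold acetonitrile–methanol (1:1), centrifuged, and supernatants analysed by LC-ESI-MS/MS in negative-ion SRM mode. Detection limits 0.01 μg/mL (plasma) and 0.04 μg/g (liver, brain).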

HepG2 cells = assay: Oxygen consumption rate; type: cell-based, human; conditions: in the presence of oligomycin, P < 0.01 vs DMSO

For `N#Cc1[nH]nnc1-c1cccc(OCc2cc(C(F)(F)F)ccc2C(F)(F)F)c1` [Compound 3a, 5-{3-[2,5-Bis(trifluoromethyl)benzyloxy]phenyl}-3H-[1,2,3]triazole-4-carbonitrile], the Deaths (SD rats; 300 mg/kg single dose, after hyperthermia and hyperglycemia) was “one of three”.
In the case of `N#Cc1[nH]nnc1-c1cccc(-c2cc(F)cc(C(F)(F)F)c2)c1` [Compound 3b, 5-(3′-Fluoro-5′-trifluoromethyl-[1,1-biphenyl]-3-yl)-3H-[1,2,3]triazole-4-carbonitrile], the “Doses elevating rectal temperature” value (SD rats; single dose, SD rats, 8 h after dosing) is reported as “no elevation of rectal temperature was observed” and the “HbA1c-lowering / antidiabetic effect (in words)” value (ZDF rats) is reported as “remarkable antidiabetic effect”.
For `N#Cc1[nH]nnc1-c1cc(Cl)cc(/C=C/c2cccc(C(F)(F)F)c2)c1` [Compound 3c, (E)-5-(3-Chloro-5-(3-(trifluoromethyl)styryl)phenyl)-3H-1,2,3-triazole-4-carbonitrile], the “Metabolite finding in PK study” value [1] was “a metabolite implying the possibility of future adverse effects was found”, the “In vitro activity relative to compound 1” value ([2]; EC50 of the TCA activation) was “one-third” and the “HbA1c-lowering / antidiabetic effect (in words)” value (ZDF rats) was “significant HbA1c lowering effect”.
With `N#Cc1[nH]nnc1-c1csc(-c2ccc(Cl)cc2)n1` [Compound 3d, 5-[2-(4-Chlorophenyl)-thiazol-4-yl]-3H-[1,2,3]triazole-4-carbonitrile] the “Brain distribution, concentration” value (Tissue distribution) was “indetectable” and the “HbA1c-lowering / antidiabetic effect (in words)” value (ZDF rats) was “prominent”.
With `Cc1sc(-c2ccc(C(F)(F)F)cc2)nc1-c1nn(C)nc1C#N` [Compound 4, 2-Methyl-5-{5-methyl-2-[4-(trifluoromethyl)phenyl]thiazol-4-yl}-2H-1,2,3-triazole-4-carbonitrile] the “Activation of the TCA cycle (in words)” value [2] was “did not occur”.
In the case of `O=[N+]([O-])c1ccc(O)c([N+](=O)[O-])c1` [DNP, 2,4-dinitrophenol], the “Concentration significantly increasing OCR” value (HepG2 cells) is reported as 40 µM.
With `N#CC(C#N)=NNc1ccc(OC(F)(F)F)cc1` [FCCP, Carbonyl cyanide p-trifluoromethoxyphenylhydrazone] the “Concentration significantly increasing OCR” value (HepG2 cells) was 0.25 µM.
With `CN(C)C(=N)N=C(N)N` [metformin, 1,1-Dimethyl biguanide (metformin) hydrochloride, reference compound] the “Effect on HbA1c, monotherapy (in words)” value (ZDF rats; 100 mg/kg/day alone, 6-week, ZDF rats) was “no effect”.
With `N[C@@H](CC(=O)N1CCn2c(nnc2C(F)(F)F)C1)Cc1cc(F)c(F)cc1F` [sitagliptin, Sitagliptin phosphate hydrate, reference compound] the “Reduction of HbA1c change from the vehicle value” (ZDF rats; monotherapy 10 mg/kg/day, 6-week, vehicle 2.97% points) was 11.4%.

— PMC8264940 (ACS Omega, 2021)
